Measured values published in ChEMBL document CHEMBL1124656, “Synthesis and biological evaluation of de(acetylglucosaminyl)didehydrodeoxy derivatives of teicoplanin antibodies” (J Med Chem, 1989).
Converted amounts (≈) assume the structure as drawn.

What was measured:
Staphylococcus aureus = assay: Minimum inhibitory concentration against Staphylococcus aureus Tour evaluated in vitro; format: functional
How it was run: (§1)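 Twofold broth microdilution in Oxoid Iso-Sensitest broth, final inoculum ~10⁴ cfu/mL, overnight at 37 °C. MIC (μg/mL) was read as the lowest concentration with no visible growth. Coagulase-negative staphylococci were identified by API STAPH per Kloos and Schleifer.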

Streptococcus pyogenes [1] = assay: Minimum inhibitory concentration against Streptococcus pyogenes C 203 evaluated in vitro; format: functional
How it was run: (§2)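 Twofold broth microdilution in Difco Todd-Hewitt broth, final inoculum ~10⁴ cfu/mL, overnight at 37 °C. MIC (μg/mL) was read as the lowest concentration showing no visible growth.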

[2] = system: Staphylococcus epidermidis; assay: Minimum inhibitory concentration against Staphylococcus epidermis ATCC 12228 evaluated in vitro; format: functional; how it was run: as §1
Streptococcus pneumoniae = assay: Minimum inhibitory concentration against Streptococcus pneumoniae UC 41 evaluated in vitro; format: functional; how it was run: as §2
[3] = Association constant of compound was evaluated at pH 5; format: ADME
How it was run: (§3)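 UV difference spectroscopy: Ac₂-L-Lys-D-Ala-D-Ala was added to antibiotic at 30 μM (initial) in 10% MeOH/sodium phosphate buffer (pH 5 or pH 9). Double-beam spectrophotometer, 4-cm nonthermostated cells, 24 ± 2 °C. ΔA was monitored at 294 nm, and Ka was taken from the slope of a Scatchard plot.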

[4] = Association constant of compound was evaluated at pH 9; format: ADME; how it was run: as §3
Staphylococcus simulans [5] = assay: Minimum inhibitory concentration against Staphylococcus simulans L1142 evaluated in vitro; format: functional; how it was run: as §1
Staphylococcus simulans [6] = assay: Minimum inhibitory concentration against Staphylococcus simulans L785 evaluated in vitro; format: functional; how it was run: as §1
Streptococcus pyogenes [7] = assay: Minimum inhibitory concentration against Streptococcus pyogenes C203 evaluated in vivo(mouse); format: functional
How it was run: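 Mice in groups of five were infected intraperitoneally with S. pyogenes C 203, with inoculum set so untreated animals die of septicemia within 48 h. A single subcutaneous treatment was given immediately after infection. ED₅₀ was calculated from the percentage surviving at each dose on day 7.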

[8] = system: Staphylococcus haemolyticus; assay: Minimum inhibitory concentration against Staphylococcus haemolyticus L1520 evaluated in vitro; format: functional; how it was run: as §1
[9] = system: Staphylococcus epidermidis; assay: Minimum inhibitory concentration against Staphylococcus epidermis L1378 evaluated in vitro; format: functional; how it was run: as §1
Staphylococcus hominis = assay: Minimum inhibitory concentration against Staphylococcus hominis L1070 evaluated in vitro; format: functional; how it was run: as §1
Staphylococcus warneri = assay: Minimum inhibitory concentration against Staphylococcus warneri L1375 evaluated in vitro; format: functional; how it was run: as §1
Enterococcus faecalis = assay: Minimum inhibitory concentration against Streptococcus faecalis ATCC 7080 evaluated in vitro; format: functional; how it was run: as §1
Streptococcus pyogenes [10] = assay: Minimum inhibitory concentration administered subcutaneously against Streptococcus pyogenes C203 in mouse; conditions: sc
[11] = Staphylococcus aureus, read-out: MIC
[12] = Streptococcus pyogenes, read-out: MIC
[13] = Staphylococcus epidermidis, ATCC 12228, read-out: MIC
[14] = Streptococcus pneumoniae, read-out: MIC

| Structure (SMILES) | MIC (Staphylococcus aureus) [µg/mL] | MIC (Streptococcus pyogenes [1]) [µg/mL] | MIC [2] [µg/mL] | MIC (Streptococcus pneumoniae) [µg/mL] | Ka [3] [M⁻¹] | Ka [4] [M⁻¹] | MIC (Staphylococcus simulans [5]) [µg/mL] | MIC (Staphylococcus simulans [6]) [µg/mL] | MIC (Staphylococcus aureus; [11]) [µg/mL] | ED50 (Streptococcus pyogenes [7]) [mg/kg] | MIC (Streptococcus pyogenes [1]; [12]) [µg/mL] | MIC [8] [µg/mL] | MIC [2, 13] [µg/mL] | MIC [9] [µg/mL] | MIC (Staphylococcus hominis) [µg/mL] | MIC (Streptococcus pneumoniae; [14]) [µg/mL] | MIC (Staphylococcus warneri) [µg/mL] | MIC (Enterococcus faecalis) [µg/mL] | ED50 (Streptococcus pyogenes [10]) [mg/kg] |
| --- | --- | --- | --- | --- | --- | --- | --- | --- | --- | --- | --- | --- | --- | --- | --- | --- | --- | --- | --- |
| N[C@H]1C(=O)NC2Cc3ccc(c(Cl)c3)Oc3cc4cc(c3O)Oc3ccc(cc3Cl)/C=C3\NC(=O)C(NC(=O)C4NC(=O)C(NC2=O)c2cc(O)cc(c2)Oc2cc1ccc2O)c1ccc(O)c(c1)-c1c(O)cc(O)cc1[C@@H](C(=O)O)NC3=O (stereo in doubt; 4) | 1 (≈ 0.847 µM) | 4 (≈ 3.39 µM) | 0.125 (≈ 0.106 µM) | 4 (≈ 3.39 µM) | < 100 | < 100 | – | – | – | – | – | – | – | – | – | – | – | – | – |
| N[C@H]1C(=O)NC2Cc3ccc(c(Cl)c3)Oc3cc4cc(c3O)Oc3ccc(cc3Cl)C/C3=N\C(=O)C(NC(=O)C4NC(=O)C(NC2=O)c2cc(O)cc(c2)Oc2cc1ccc2O)c1ccc(O)c(c1)-c1c(O)cc(O)cc1[C@@H](C(=O)O)NC3=O (some centres not stated) | – | – | – | – | 100000 | – | 0.125 (≈ 0.106 µM) | 0.125 (≈ 0.106 µM) | 0.25 (≈ 0.212 µM) | 5 | 1 (≈ 0.847 µM) | 0.5 (≈ 0.423 µM) | 0.125 (≈ 0.106 µM) | 0.125 (≈ 0.106 µM) | 0.125 (≈ 0.106 µM) | 1 (≈ 0.847 µM) | 1 (≈ 0.847 µM) | – | – |
| CCCCC/C=C/CCC(=O)N[C@@H]1[C@H](Oc2c3cc4cc2Oc2ccc(cc2Cl)[C@@H](O[C@@H]2O[C@@H](CO)[C@@H](O)[C@H](O)[C@@H]2NC(C)=O)[C@@H]2NC(=O)[C@H](NC(=O)[C@@H]4NC(=O)[C@H]4NC(=O)[C@@H](Cc5ccc(c(Cl)c5)O3)NC(=O)[C@H](N)c3ccc(O)c(c3)Oc3cc(O)cc4c3)c3ccc(O)c(c3)-c3c(O[C@H]4O[C@H](CO)[C@@H](O)[C@@H](O)[C@@H]4O)cc(O)cc3[C@@H](C(=O)O)NC2=O)O[C@@H](CO)[C@@H](O)[C@@H]1O | – | – | – | – | 1600000 | 2.1e+06 | 0.125 (≈ 0.0666 µM) | 0.25 (≈ 0.133 µM) | 0.125 (≈ 0.0666 µM) | – | 0.063 (≈ 0.0336 µM) | 4 (≈ 2.13 µM) | 0.25 (≈ 0.133 µM) | 0.5 (≈ 0.266 µM) | 0.25 (≈ 0.133 µM) | 0.063 (≈ 0.0336 µM) | 2 (≈ 1.07 µM) | 0.125 (≈ 0.0666 µM) | 0.18 |
| CCCCC/C=C/CCC(=O)N[C@@H]1[C@H](Oc2c3cc4cc2Oc2ccc(cc2Cl)CC2NC(=O)[C@H](N)c5ccc(O)c(c5)Oc5cc(O)cc(c5)C(NC2=O)C(=O)NC4C(=O)NC2C(=O)/N=C(\Cc4ccc(c(Cl)c4)O3)C(=O)N[C@H](C(=O)O)c3cc(O)cc(O[C@H]4O[C@H](CO)[C@@H](O)[C@@H](O)[C@@H]4O)c3-c3cc2ccc3O)O[C@@H](CO)[C@@H](O)[C@@H]1O (some centres not stated) | – | – | – | – | 390000 | 60000 | – | – | 0.5 (≈ 0.302 µM) | – | 0.063 (≈ 0.038 µM) | – | 0.25 (≈ 0.151 µM) | – | – | 0.063 (≈ 0.038 µM) | – | 1 (≈ 0.604 µM) | 0.35 |
| N[C@H]1C(=O)NC2Cc3ccc(c(Cl)c3)Oc3cc4cc(c3O)Oc3ccc(cc3Cl)C/C3=N\C(=O)C(NC(=O)C4NC(=O)C(NC2=O)c2cc(O)cc(c2)Oc2cc1ccc2O)c1ccc(O)c(c1)-c1c(O[C@H]2O[C@H](CO)[C@@H](O)[C@@H](O)[C@@H]2O)cc(O)cc1[C@@H](C(=O)O)NC3=O (some centres not stated) | – | – | – | – | 380000 | 61000 | – | – | 0.25 (≈ 0.186 µM) | – | 2 (≈ 1.49 µM) | – | 0.5 (≈ 0.372 µM) | – | – | 2 (≈ 1.49 µM) | – | 1 (≈ 0.745 µM) | 5.8 |
| CC(=O)N[C@@H]1[C@H](O[C@@H]2c3ccc(c(Cl)c3)Oc3cc4cc(c3O)Oc3ccc(cc3Cl)C[C@H]3NC(=O)[C@H](N)c5ccc(O)c(c5)Oc5cc(O)cc(c5)[C@H](NC3=O)C(=O)N[C@H]4C(=O)N[C@H]3C(=O)N[C@@H]2C(=O)N[C@H](C(=O)O)c2cc(O)cc(O[C@H]4O[C@H](CO)[C@@H](O)[C@@H](O)[C@@H]4O)c2-c2cc3ccc2O)O[C@@H](CO)[C@@H](O)[C@@H]1O | – | – | – | – | 1200000 | 90000 | – | – | 0.25 (≈ 0.16 µM) | – | 0.5 (≈ 0.32 µM) | – | 0.25 (≈ 0.16 µM) | – | – | 0.5 (≈ 0.32 µM) | – | 2 (≈ 1.28 µM) | – |
| CC(=O)N[C@@H]1[C@H](O[C@@H]2c3ccc(c(Cl)c3)Oc3cc4cc(c3O)Oc3ccc(cc3Cl)C[C@H]3NC(=O)[C@H](N)c5ccc(O)c(c5)Oc5cc(O)cc(c5)[C@H](NC3=O)C(=O)N[C@H]4C(=O)N[C@H]3C(=O)N[C@@H]2C(=O)N[C@H](C(=O)O)c2cc(O)cc(O)c2-c2cc3ccc2O)O[C@@H](CO)[C@@H](O)[C@@H]1O | – | – | – | – | 2.6e+06 | 32000 | – | – | 0.5 (≈ 0.357 µM) | – | 0.5 (≈ 0.357 µM) | – | 0.125 (≈ 0.0892 µM) | – | – | 1 (≈ 0.713 µM) | – | 1 (≈ 0.713 µM) | – |
| N[C@H]1C(=O)N[C@@H]2Cc3ccc(c(Cl)c3)Oc3cc4cc(c3O)Oc3ccc(cc3Cl)[C@@H](O)[C@@H]3NC(=O)[C@H](NC(=O)[C@@H]4NC(=O)[C@@H](NC2=O)c2cc(O)cc(c2)Oc2cc1ccc2O)c1ccc(O)c(c1)-c1c(O)cc(O)cc1[C@@H](C(=O)O)NC3=O [TEICOPLANIN AGLYCON] | – | – | – | – | 2.5e+06 | 30000 | 0.063 (≈ 0.0525 µM) | 0.063 (≈ 0.0525 µM) | 0.063 (≈ 0.0525 µM) | – | 0.125 (≈ 0.104 µM) | 0.125 (≈ 0.104 µM) | 0.016 (≈ 0.0133 µM) | 0.063 (≈ 0.0525 µM) | 0.063 (≈ 0.0525 µM) | 0.125 (≈ 0.104 µM) | 0.25 (≈ 0.209 µM) | 0.125 (≈ 0.104 µM) | 0.95 |
| N[C@H]1C(=O)NC2Cc3ccc(c(Cl)c3)Oc3cc4cc(c3O)Oc3ccc(cc3Cl)/C=C3\NC(=O)C(NC(=O)C4NC(=O)C(NC2=O)c2cc(O)cc(c2)Oc2cc1ccc2O)c1ccc(O)c(c1)-c1c(O)cc(O)cc1[C@@H](C(=O)O)NC3=O (stereo in doubt; 5) | – | – | 0.5 (≈ 0.423 µM) | – | – | < 100 | – | – | 2 (≈ 1.69 µM) | – | 8 (≈ 6.77 µM) | – | – | – | – | 8 (≈ 6.77 µM) | – | 16 (≈ 13.5 µM) | – |
